# According to PubChem BioAssay AID1480 (NMMLSC, 2009):
# The list shows a part of the results. Values without a mark were called inactive. Activity calls are given as the source filed them.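 Rule for the calls: active = fluorescence in ABCG2-expressing cells above the plate's control-well mean plus 3 SD (cut at about 15 in these data); inactive = the rest.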
# Test: green-channel fluorescence of compounds in IgMXP3 cells – cell-based, 488/530 nm, flow cytometry, artefact control for ABC transporter inhibitor project, confirmation (AID 1480)
# Conditions: compound autofluorescence 488/530 nm, at 6.6 µM, stronger effect = higher value
# In short: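 Material – ABCG2-expressing drug-resistant IgMXP3 cells · Detection – flow cytometry, FL1 green emission · Read-out – compound-well median cell fluorescence minus DMSO-well median fluorescence · Compound dosing – single dose, test compound at 6.6 µM final · Probe or stimulus – no JC-1 substrate · Timing – Cell–compound exposure 10 min, 25 °C, end-over-end rotation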
row,Structure (SMILES),fluorescence
1,COc1ccc(C)cc1NC(=O)C(Sc1ccccc1)c1ccccc1 (stereo not drawn),-1.74
2,CCOCC(=O)Nc1sc2c(c1C(=O)OCC)CCCC2,3.96
3,CCN1/C(=C/c2ccc3ccc(C)cc3[n+]2CC)Sc2ccccc21,228 (active)
4,Cc1ccc(OCC(O)CN2CCN(CC(O)COc3ccc(C)cc3Cl)CC2)c(Cl)c1 (stereo not drawn),31.2 (active)
5,CCOC(=O)c1sc(NC(=O)CSc2nnc(-c3ccco3)o2)c(C(=O)OCC)c1C,2.51
6,C=CCn1c(SCCOc2ccc(OC)cc2)nnc1C(NC(=O)c1ccc(OC)cc1)C(C)C (stereo not drawn),65.8 (active)
7,COc1ccc(-n2c(C)cc(C(=O)COC(=O)c3cc(OC)c(OC)cc3NC(=O)c3cccs3)c2C)cc1,1.61
8,COc1cccc(NC(=O)c2ccc(Cn3cc([N+](=O)[O-])cn3)o2)c1,9.06
9,O=C(Cc1c[nH]c2ccccc12)N/N=C/c1cccc(F)c1,-0.24
10,Cc1ccc(-n2c(SCC(=O)Nc3ncc(Cl)cc3Cl)nc3ccccc32)cc1,-0.59
11,Cc1c(CCOC(=O)CC23CC4CC(CC(C)(C4)C2)C3)sc[n+]1Cc1ccc([N+](=O)[O-])cc1,-1.69
12,Cc1cccc2cc(CN(Cc3cccs3)C(c3nnnn3C3CCCC3)C(C)C)c(=O)[nH]c12 (stereo not drawn),-2.04
13,C/C(=N\Nc1ncc(Cl)cc1Cl)c1ccc(S(=O)(=O)NCc2ccco2)cc1,-1.09
